Reference: paper PMC11956937 (bioRxiv, 2025)

How the values were obtained:
human TOP1 = target: T1, human TOP1 (Homo sapiens, UniProt P11387); test: Inhibition of human TOP1 relaxation activity; type: biochemical; conditions: comparison of IC50 values for TOP3B and TOP1 relaxation
T1 sequence (P11387 1-765): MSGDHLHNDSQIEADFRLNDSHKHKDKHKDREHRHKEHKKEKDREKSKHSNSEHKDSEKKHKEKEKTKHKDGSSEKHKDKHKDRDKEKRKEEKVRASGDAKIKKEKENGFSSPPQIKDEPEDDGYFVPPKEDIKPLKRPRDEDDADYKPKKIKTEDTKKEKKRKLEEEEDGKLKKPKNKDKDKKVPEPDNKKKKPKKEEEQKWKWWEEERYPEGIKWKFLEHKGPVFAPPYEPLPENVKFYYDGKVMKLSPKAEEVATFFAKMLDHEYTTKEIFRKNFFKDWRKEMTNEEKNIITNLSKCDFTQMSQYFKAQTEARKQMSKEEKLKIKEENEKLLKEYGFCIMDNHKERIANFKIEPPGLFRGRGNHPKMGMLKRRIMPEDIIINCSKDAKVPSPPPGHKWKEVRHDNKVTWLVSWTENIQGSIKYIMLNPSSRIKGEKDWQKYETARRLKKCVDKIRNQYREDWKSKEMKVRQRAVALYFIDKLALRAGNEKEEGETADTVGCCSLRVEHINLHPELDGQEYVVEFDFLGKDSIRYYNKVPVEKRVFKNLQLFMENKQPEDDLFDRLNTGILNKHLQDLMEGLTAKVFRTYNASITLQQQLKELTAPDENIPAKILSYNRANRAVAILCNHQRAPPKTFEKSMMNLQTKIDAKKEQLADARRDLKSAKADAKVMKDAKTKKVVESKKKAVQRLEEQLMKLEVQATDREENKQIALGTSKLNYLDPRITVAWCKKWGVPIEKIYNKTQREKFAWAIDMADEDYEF
In short: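 Recombinant human TOP1 expressed in S. cerevisiae EKY3, 1 unit, with 200 ng supercoiled pBAD/Thio plasmid in 10 mM Tris-HCl pH 8.0, 150 mM NaCl, 1 mM EDTA, 0.1 mM spermidine, 0.1 mg/mL BSA, 5% glycerol; 37 °C, 30 min; SDS stop. Run on 1% agarose in TAE, 20 h at 25 V; ethidium bromide stain. Remaining supercoiled DNA quantified as % inhibition vs DMSO; TOP1 IC50 compared with TOP3B IC50.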

human TOP3B = human TOP3B (Homo sapiens, UniProt O95985); test: Inhibition of human TOP3B relaxation of supercoiled DNA; type: biochemical; conditions: for Inhibition of the DNA relaxation activity of human TOP3B: tested at up to 200 μM concentration
In short: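 TOP3B (Sf9-expressed, GST/gel-filtration purified) and E. coli-expressed His-TDRD3 each at 18 nM, then DMSO or test compound, then 500 ng supercoiled pBAD/Thio plasmid; 20 mM HEPES-KOH pH 7.5, 5 mM MgCl2, 1 mM DTT, 0.1 mg/ml BSA; 37 ℃, 1 h. SDS/proteinase K stop; 1% agarose with 5 μg/mL chloroquine, SYBR Gold. Relaxed DNA gives % inhibition vs DMSO; 200 μM screen, IC50 from serial dilutions, 3–4 repeats.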

Chain of human TOP3B (O95985 whole entry): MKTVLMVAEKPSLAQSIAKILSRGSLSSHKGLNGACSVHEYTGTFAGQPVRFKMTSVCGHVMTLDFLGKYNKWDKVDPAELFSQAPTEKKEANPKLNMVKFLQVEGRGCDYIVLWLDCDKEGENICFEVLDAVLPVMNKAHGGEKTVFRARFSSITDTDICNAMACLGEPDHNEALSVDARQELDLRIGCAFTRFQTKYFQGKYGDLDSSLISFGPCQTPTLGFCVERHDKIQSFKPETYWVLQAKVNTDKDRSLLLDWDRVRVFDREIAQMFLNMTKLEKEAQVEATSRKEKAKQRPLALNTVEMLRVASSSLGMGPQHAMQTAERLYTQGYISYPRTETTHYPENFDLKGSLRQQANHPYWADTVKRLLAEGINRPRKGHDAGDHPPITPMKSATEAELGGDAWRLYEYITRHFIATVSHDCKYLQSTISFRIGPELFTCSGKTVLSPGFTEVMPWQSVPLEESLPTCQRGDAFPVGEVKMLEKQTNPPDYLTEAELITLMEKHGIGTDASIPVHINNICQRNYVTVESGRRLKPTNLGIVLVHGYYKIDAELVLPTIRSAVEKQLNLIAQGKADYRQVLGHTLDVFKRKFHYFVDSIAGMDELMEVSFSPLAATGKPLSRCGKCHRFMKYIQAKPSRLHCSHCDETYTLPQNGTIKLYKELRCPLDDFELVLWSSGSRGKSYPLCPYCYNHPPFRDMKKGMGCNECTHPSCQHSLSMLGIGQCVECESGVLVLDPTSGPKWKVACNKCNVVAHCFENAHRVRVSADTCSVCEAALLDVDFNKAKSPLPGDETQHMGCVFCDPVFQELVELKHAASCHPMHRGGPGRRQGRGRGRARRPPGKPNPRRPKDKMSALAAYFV
Chain of human TOP3B (Q9H7E2 whole entry partner): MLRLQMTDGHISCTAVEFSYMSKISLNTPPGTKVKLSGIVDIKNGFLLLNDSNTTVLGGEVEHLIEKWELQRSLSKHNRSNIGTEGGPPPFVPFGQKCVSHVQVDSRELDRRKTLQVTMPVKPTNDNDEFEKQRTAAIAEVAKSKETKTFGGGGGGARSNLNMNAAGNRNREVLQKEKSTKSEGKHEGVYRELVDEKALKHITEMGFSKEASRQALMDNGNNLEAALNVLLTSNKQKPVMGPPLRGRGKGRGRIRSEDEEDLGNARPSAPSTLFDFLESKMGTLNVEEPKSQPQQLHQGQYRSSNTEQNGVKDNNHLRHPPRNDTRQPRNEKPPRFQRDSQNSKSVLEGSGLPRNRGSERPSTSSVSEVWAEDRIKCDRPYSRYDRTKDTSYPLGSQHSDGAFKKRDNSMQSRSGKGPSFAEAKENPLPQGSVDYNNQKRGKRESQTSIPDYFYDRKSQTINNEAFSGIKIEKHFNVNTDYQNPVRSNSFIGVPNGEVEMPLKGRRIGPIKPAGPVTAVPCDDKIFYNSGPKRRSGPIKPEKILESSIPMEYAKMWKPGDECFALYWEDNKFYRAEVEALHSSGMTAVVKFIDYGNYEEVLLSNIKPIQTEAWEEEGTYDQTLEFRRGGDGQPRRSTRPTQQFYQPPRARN

## Nc1nc(Nc2ccc3c(c2)CC[C@@H](N2CCCC2)CC3)nn1-c1cc2c(nn1)-c1ccccc1CCC2 [bemcentinib]
Human TOP1
  Selectivity for inhibition of human TOP3B versus TOP1: inhibits TOP3B with greater potency than TOP1
Human TOP3B
  IC50: 34.3 µM
  Inhibition of the DNA relaxation activity of human TOP3B: Inhibition was observed

## CN1CCN(C2CCN(C(=O)Nc3cc(Oc4ccc(NC(=O)C5(C(=O)Nc6ccc(F)cc6)CC5)c(F)c4)ccn3)CC2)CC1 [golvatinib]
Human TOP3B
  Inhibition of the DNA relaxation activity of human TOP3B: Inhibition was observed only for bemcentinib

## Cc1cn(-c2cc(NC(=O)c3ccc(C)c(Nc4nccc(-c5cccnc5)n4)c3)cc(C(F)(F)F)c2)cn1 [nilotinib]
Human TOP3B
  Inhibition of the DNA relaxation activity of human TOP3B: Inhibition was observed only for bemcentinib

## Cc1cn(-c2cc(NC(=O)c3ccc(C)c(Nc4nccc(-c5cnccn5)n4)c3)cc(C(F)(F)F)c2)cn1 [radotinib]
Human TOP3B
  Inhibition of the DNA relaxation activity of human TOP3B: Inhibition was observed only for bemcentinib

## CNC(=O)c1cc(Oc2ccc(NC(=O)Nc3cc(C(C)(C)C)nn3-c3ccc4ncccc4c3)c(F)c2)ccn1 [rebastinib]
Human TOP3B
  Inhibition of the DNA relaxation activity of human TOP3B: Inhibition was observed only for bemcentinib

## Cc1cc(Nc2ncnc3ccc(NC4=NC(C)(C)CO4)cc23)ccc1Oc1ccn2ncnc2c1 [tucatinib]
Human TOP3B
  Inhibition of the DNA relaxation activity of human TOP3B: Inhibition was observed only for bemcentinib
